Active and inactive are the calls of the source. No cut-off for these calls is given here.
Tests used:
Rattus norvegicus [1] = experiment: Anti-dynamic allodynia effect in Sprague-Dawley rat SNL model assessed as latency to paw withdrawal 100 mg/kg, ip after 0.5 hr; type: functional; settings: route intraperitoneal
In short: (§1)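 Left L5 spinal nerve ligation rats, tested preoperatively and 9 days postoperatively, then given 100 mg/kg i.p. (vehicle 30% v/v PEG 400 in water). After 10 min acclimatization, plantar surface of affected paw stroked mildly with a cotton-bud; paw lift response recorded. n = 4; retested 0.5-2.5 h post-dose.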

Rattus norvegicus [2] = species on record: Rattus norvegicus; experiment: Anti-dynamic allodynic effect in Sprague-Dawley rat CCI model assessed as latency to paw withdrawal after 2.5 hr; type: functional
In short: (§2)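 Rats with sciatic nerve chronic constriction injury (pentobarbital 65 mg/kg i.p. anaesthesia), baseline and day 9 testing, then drug per randomization table. After 10 min acclimatization, affected plantar surface stroked mildly with a cotton-bud; paw lift recorded. n = 4; retested 0.5-2.5 h post-dose.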

Rattus norvegicus [3] = experiment: Effect on spontaneous pain in Sprague-Dawley rat CCI model assessed as duration of paw withdrawal at 100 mg/kg, ip after 2.5 hrs; type: functional; settings: route intraperitoneal
In short: (§3)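 Unilateral CCI of sciatic nerve (Bennett and Xie) in Sprague-Dawley rats under i.p. pentobarbital sodium (65 mg/kg). Spontaneous pain is scored over 5 min after 10 min acclimatization, as cumulative time the ipsilateral paw is held off the floor. Paw lifts from locomotion or repositioning are excluded. Drug is given at 100 mg/kg i.p. with 30% v/v PEG 400 vehicle. Mean ± SEM, n = 4, compared with predrug by ANOVA/Bonferroni.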

Rattus norvegicus [4] = species on record: Rattus norvegicus; experiment: Anti-dynamic allodynic effect in Sprague-Dawley rat CCI model assessed as latency to paw withdrawal after 1 hr; type: functional; in short: as §2
Rattus norvegicus [5] = experiment: Effect on spontaneous pain in Sprague-Dawley rat CCI model assessed as duration of paw withdrawal at 100 mg/kg, ip after 1.5 hrs; type: functional; settings: route intraperitoneal; in short: as §3
Rattus norvegicus [6] = experiment: Effect on spontaneous pain in Sprague-Dawley rat SNL model assessed as duration of paw withdrawal at 100 mg/kg, ip after 1 hr; type: functional; settings: route intraperitoneal
In short: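 Rats underwent left L5 spinal nerve ligation (Kim and Chung) under i.p. pentobarbital (65 mg/kg). Spontaneous pain is recorded for 5 min after 10 min acclimatization, as cumulative duration the ipsilateral paw is lifted, excluding locomotor lifts. Dosing is 100 mg/kg i.p. in 30% v/v PEG 400/water, with testing at 0.5–2.5 h. Four rats, mean ± SEM versus predrug, one-way ANOVA with Bonferroni.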

Rattus norvegicus [7] = experiment: Effect on spontaneous pain in Sprague-Dawley rat CCI model assessed as duration of paw withdrawal at 100 mg/kg, ip after 1 hr; type: functional; settings: route intraperitoneal
In short: (§4)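 CCI rats (n = 4) dosed 100 mg/kg i.p. (vehicle 30% v/v PEG 400 in water). After 10 min acclimatization in a cage 5 cm above ground, cumulative time the ipsilateral paw was held off the floor over 5 min recorded, excluding locomotion lifts. Mean ± SEM; ANOVA/Bonferroni versus predrug.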

Rattus norvegicus [8] = experiment: Effect on spontaneous pain in Sprague-Dawley rat CCI model assessed as duration of paw withdrawal at 100 mg/kg, ip after 2 hrs; type: functional; settings: route intraperitoneal; in short: as §3
Rattus norvegicus [9] = experiment: Effect on spontaneous pain in Sprague-Dawley rat CCI model assessed as duration of paw withdrawal at 100 mg/kg, ip after 0.5 hr; type: functional; settings: route intraperitoneal; in short: as §4
Rattus norvegicus [10] = species on record: Rattus norvegicus; experiment: Anti-dynamic allodynic effect in Sprague-Dawley rat CCI model assessed as latency to paw withdrawal after 1.5 hr; type: functional; in short: as §2
Rattus norvegicus [11] = experiment: Antihyperalgesic effects in Sprague-Dawley rat CCI model assessed as duration of paw withdrawal at 100 mg/kg, ip after 1.5 hrs; type: functional; settings: route intraperitoneal
Rattus norvegicus [12] = experiment: Antihyperalgesic effects in Sprague-Dawley rat CCI model assessed as duration of paw withdrawal at 100 mg/kg, ip after 1 hr; type: functional; settings: route intraperitoneal
Rattus norvegicus [13] = species on record: Rattus norvegicus; experiment: Anti-dynamic allodynic effect in Sprague-Dawley rat CCI model assessed as latency to paw withdrawal after 0.5 hr; type: functional; in short: as §2
Rattus norvegicus [14] = experiment: Anti-cold allodynia effect in Sprague-Dawley rat CCI model assessed as duration of paw withdrawal 100 mg/kg, ip after 2 hr; type: functional; settings: route intraperitoneal
In short: (§5)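 CCI by sciatic nerve ligation under pentobarbital (65 mg/kg i.p.). Rats tested at baseline and 9 days post-surgery; those with allodynia dosed i.p. 100 mg/kg, vehicle 30% v/v PEG 400 in water. Acetone (100-200 µL) misted on midplantar affected paw; withdrawal duration recorded, three samples averaged, at least 3 min apart; n = 4.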

Rattus norvegicus [15] = experiment: Anti-cold allodynia effect in Sprague-Dawley rat SNL model assessed as duration of paw withdrawal 100 mg/kg, ip after 2 hrs; type: functional; settings: route intraperitoneal
In short: (§6)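 Left L5 spinal nerve ligation under pentobarbital (65 mg/kg i.p.). Allodynic rats dosed i.p. 100 mg/kg, vehicle 30% v/v PEG 400 in water. Acetone (100-200 µL) misted onto midplantar affected paw after 10 min acclimatization; paw withdrawal duration, mean of three samples at least 3 min apart; n = 4 rats.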

Rattus norvegicus [16] = experiment: Antihyperalgesic effects in Sprague-Dawley rat CCI model assessed as duration of paw withdrawal at 100 mg/kg, ip after 0.5 hr; type: functional; settings: route intraperitoneal
Rattus norvegicus [17] = species on record: Rattus norvegicus; experiment: Anti-dynamic allodynic effect in Sprague-Dawley rat CCI model assessed as latency to paw withdrawal after 2 hr; type: functional; in short: as §2
Rattus norvegicus [18] = experiment: Antihyperalgesic effects in Sprague-Dawley rat SNL model assessed as duration of paw withdrawal at 100 mg/kg, ip after 1 hr, ip; type: functional; settings: route intraperitoneal
In short: (§7)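 L5 SNL rats (n = 4), dosed 100 mg/kg i.p. (vehicle 30% v/v PEG 400 in water). Pin-prick to midplantar ipsilateral left hindpaw; withdrawal duration, mean of three responses; ≥2 s defined abnormal. Mean ± SEM; one-way ANOVA with Bonferroni versus predrug.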

Rattus norvegicus [19] = experiment: Antihyperalgesic effects in Sprague-Dawley rat SNL model assessed as duration of paw withdrawal at 100 mg/kg, ip after 0.5 hr, ip; type: functional; settings: route intraperitoneal; in short: as §7
Rattus norvegicus [20] = experiment: Anti-cold allodynia effect in Sprague-Dawley rat SNL model assessed as duration of paw withdrawal 100 mg/kg, ip after 0.5 hr; type: functional; settings: route intraperitoneal; in short: as §6
Rattus norvegicus [21] = experiment: Antihyperalgesic effects in Sprague-Dawley rat SNL model assessed as duration of paw withdrawal at 100 mg/kg, ip after 1.5 hrs, ip; type: functional; settings: route intraperitoneal; in short: as §7
Rattus norvegicus [22] = experiment: Anti-dynamic allodynia effect in Sprague-Dawley rat SNL model assessed as latency to paw withdrawal 100 mg/kg, ip after 2 hrs; type: functional; settings: route intraperitoneal; in short: as §1
Rattus norvegicus [23] = experiment: Antihyperalgesic effects in Sprague-Dawley rat SNL model assessed as duration of paw withdrawal at 100 mg/kg, ip after 2.5 hrs, ip; type: functional; settings: route intraperitoneal; in short: as §7
Rattus norvegicus [24] = experiment: Anti-cold allodynia effect in Sprague-Dawley rat CCI model assessed as duration of paw withdrawal 100 mg/kg, ip after 1 hr; type: functional; settings: route intraperitoneal; in short: as §5
Rattus norvegicus [25] = experiment: Antihyperalgesic effects in Sprague-Dawley rat CCI model assessed as duration of paw withdrawal at 100 mg/kg, ip after 2.5 hrs; type: functional; settings: route intraperitoneal
Rattus norvegicus [26] = experiment: Antihyperalgesic effects in Sprague-Dawley rat CCI model assessed as duration of paw withdrawal at 100 mg/kg, ip after 2 hrs; type: functional; settings: route intraperitoneal
Mus musculus = experiment: Anticonvulsant activity in Swiss Albino mouse at 300 mg/kg, ip after 4 hrs by MES test; type: functional, organism-based; parameters: dose 300 mg/kg
In short: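 Mice (Swiss, 20-25 g) given i.p. doses of 30, 100 and 300 mg/kg under ADD program protocols, three per group, examined at 0.5 and 4 h in MES, scPTZ, scSTY or scPIC seizure tests. Value is the minimum dose protecting half or more of the mice.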

| SMILES | Activity (Rattus norvegicus [1]) [s] | Activity (Rattus norvegicus [2]) [s] | Activity (Rattus norvegicus [3]) [s] | Activity (Rattus norvegicus [4]) [s] | Activity (Rattus norvegicus [5]) [s] | Activity (Rattus norvegicus [7]) [s] | Activity (Rattus norvegicus [8]) [s] | Activity (Rattus norvegicus [9]) [s] | Activity (Rattus norvegicus [10]) [s] | Activity (Rattus norvegicus [11]) [s] | Activity (Rattus norvegicus [12]) [s] | Activity (Rattus norvegicus [13]) [s] | Activity (Rattus norvegicus [16]) [s] | Activity (Rattus norvegicus [17]) [s] | Activity (Rattus norvegicus [18]) [s] | Activity (Rattus norvegicus [19]) [s] | Activity (Rattus norvegicus [21]) [s] | Activity (Rattus norvegicus [23]) [s] | Activity (Rattus norvegicus [25]) [s] | Activity (Rattus norvegicus [26]) [s] | also measured |
| --- | --- | --- | --- | --- | --- | --- | --- | --- | --- | --- | --- | --- | --- | --- | --- | --- | --- | --- | --- | --- | --- |
| NCC1(CC(=O)O)CCCCC1 [GABAPENTIN] | 1.5 | 6.6 | 18.1 | 4.6 | 13.1 | 15.5 | 11 | 62.2 | 5.5 | 10.7 | 12.3 | 1.6 | 36.8 | 5.9 | 10.2 | 20.1 | 10 | 8.8 | 8.4 | 9.2 | Activity (Rattus norvegicus [6]): 12.9 s; Activity (Rattus norvegicus [14]): 7.5 s; Activity (Rattus norvegicus [15]): 7.6 s; Activity (Rattus norvegicus [20]): 16.7 s; Activity (Rattus norvegicus [22]): 6.6 s; Activity (Rattus norvegicus [24]): 10 s |
| O=C(O)CCCNC(=O)N/N=C1\C(=O)Nc2ccccc21 |  | 0.8 | 20.2 | 12.4 | 21.6 | 34.9 | 20.6 | 38.6 | 15.5 | 8.8 | 4.9 | 14.5 | 10.8 | 8.4 | 9.6 | 4.7 | 45.7 | 18.7 | 27.8 | 5 | Activity (Rattus norvegicus [6]): 0.9 s; Activity (Rattus norvegicus [15]): 17.1 s; Activity (Rattus norvegicus [20]): 11 s; Activity (Mus musculus): Active |
| Nc1nnc(-c2cccc(Cl)c2Cl)c(N)n1 [LAMOTRIGINE] | 1.9 | 1 | 67.8 | 1.3 | 76.9 | 79 | 71.2 | 69.2 | 0.9 | 35.7 | 36.7 | 5.7 | 36.2 | 0.9 | 8.2 | 22.5 | 10.1 | 17.3 | 29.8 | 33.7 | Activity (Rattus norvegicus [6]): 13.3 s; Activity (Rattus norvegicus [14]): 29.9 s; Activity (Rattus norvegicus [15]): 17.3 s; Activity (Rattus norvegicus [20]): 19.2 s; Activity (Rattus norvegicus [22]): 0.7 s; Activity (Rattus norvegicus [24]): 33.6 s |
| NC(=O)N1c2ccccc2C=Cc2ccccc21 [CARBAMAZEPINE] | 14.7 | 3.8 | 76.9 | 3.7 | 32.8 | 17.8 | 67.4 | 24.6 | 4.9 | 22.9 | 15.7 | 2.7 | 13.3 | 3.4 | 5.2 | 11.1 | 6.6 | 5.8 | 24 | 21.7 | Activity (Rattus norvegicus [6]): 7.9 s; Activity (Rattus norvegicus [14]): 27.8 s; Activity (Rattus norvegicus [15]): 19.4 s; Activity (Rattus norvegicus [20]): 13.5 s; Activity (Rattus norvegicus [22]): 1.9 s; Activity (Rattus norvegicus [24]): 10.6 s |
| O=C(O)CCCNC(=O)N/N=C/c1ccccc1O | 11.2 | 13.1 | 7.3 | 13.5 | 23.7 | 19.3 | 11.2 | 10.5 | 11.1 | 4.4 | 7.7 | 13.6 | 7.5 | 14.6 | 17.3 | 17.6 | 10.6 | 17.3 | 7.3 | 4.1 | Activity (Rattus norvegicus [14]): 13.7 s; Activity (Rattus norvegicus [15]): 25.4 s; Activity (Rattus norvegicus [20]): 22.2 s; Activity (Mus musculus): inactive; Activity (Rattus norvegicus [22]): 11.8 s; Activity (Rattus norvegicus [24]): 15.8 s |
| CN(C)c1ccc(/C=N/NC(=O)NCCCC(=O)O)cc1 | 10.7 | 8.4 | 5.2 | 10.9 | 38.2 | 48.8 | 11.9 | 47.2 | 10.3 | 9.7 | 13.1 | 10.9 | 17.4 | 8.2 | 5.8 | 4.7 | 5.5 | 5.8 | 4.8 | 5.8 | Activity (Rattus norvegicus [6]): 21.2 s; Activity (Rattus norvegicus [14]): 17.9 s; Activity (Mus musculus): inactive; Activity (Rattus norvegicus [22]): 2.9 s; Activity (Rattus norvegicus [24]): 19.7 s |

— ChEMBL document CHEMBL1139875, “Discovery of 4-aminobutyric acid derivatives possessing anticonvulsant and antinociceptive activities: a hybrid pharmacophore approach” (2007)
